Hits are enriched below; roughly 5.3% of the tested compounds scored in any of these assays.
Mdm2 MdmX PPI = inhibitors of human Mdm2-MdmX association, primary screen, cell-based, luminescence, split luciferase, SaOS-2, uHTS. SaOS-2 split-luciferase Mdm2/MdmX complementation. hit rate 3% among 330,000. AID 485346, 2010. inhibition, % at 8 µM. Protein Mdm4 (Homo sapiens) + E3 ubiquitin-protein ligase Mdm2 (Homo sapiens), …;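 active = inhibition of at least 50% at 8 µM in the primary screen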
Target sequence (O15151 whole entry, looked up): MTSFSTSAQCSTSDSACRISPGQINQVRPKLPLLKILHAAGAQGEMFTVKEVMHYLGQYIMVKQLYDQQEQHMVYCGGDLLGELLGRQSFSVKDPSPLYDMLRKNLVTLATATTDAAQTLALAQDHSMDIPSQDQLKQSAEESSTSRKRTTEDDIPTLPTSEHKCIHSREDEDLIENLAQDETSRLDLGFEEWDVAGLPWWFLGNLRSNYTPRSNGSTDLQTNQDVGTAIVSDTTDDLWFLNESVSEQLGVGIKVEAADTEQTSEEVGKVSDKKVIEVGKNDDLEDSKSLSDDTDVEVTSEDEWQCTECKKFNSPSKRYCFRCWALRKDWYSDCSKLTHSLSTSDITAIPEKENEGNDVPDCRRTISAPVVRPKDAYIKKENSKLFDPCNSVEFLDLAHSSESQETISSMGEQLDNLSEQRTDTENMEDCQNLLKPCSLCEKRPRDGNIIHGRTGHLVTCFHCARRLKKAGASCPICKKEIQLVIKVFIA
Target sequence (Q00987 whole entry, looked up): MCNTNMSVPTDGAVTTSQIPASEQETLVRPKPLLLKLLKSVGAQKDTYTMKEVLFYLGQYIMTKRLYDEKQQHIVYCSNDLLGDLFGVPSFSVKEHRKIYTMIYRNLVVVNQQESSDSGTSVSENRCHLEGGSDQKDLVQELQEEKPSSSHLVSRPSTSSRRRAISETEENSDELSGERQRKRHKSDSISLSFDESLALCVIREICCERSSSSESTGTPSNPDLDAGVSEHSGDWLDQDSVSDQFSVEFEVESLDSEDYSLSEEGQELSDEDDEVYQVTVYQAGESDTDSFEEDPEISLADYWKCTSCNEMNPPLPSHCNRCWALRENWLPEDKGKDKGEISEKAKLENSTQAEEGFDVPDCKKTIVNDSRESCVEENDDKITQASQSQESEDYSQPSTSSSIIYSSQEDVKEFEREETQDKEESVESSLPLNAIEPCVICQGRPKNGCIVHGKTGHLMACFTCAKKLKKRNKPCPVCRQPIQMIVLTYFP
CSC inhib = cancer stem cell viability inhibitors, primary screen, luminescence; cancer stem cell-like cells viability; AID 2717, 2010; hit rate 1.1% among 300,000; inhibition, % at 7.5 µM; in the data active = inhibition above about 75%; inconclusive = no clear call, values can overlap the other calls; tested in HMLE shEcad cells
Calb FLC = C. albicans growth inhibition with fluconazole, primary screen, CaCi-2 strain, Alamar Blue fluorescence; hit rate 0.57% among 300,000; C. albicans CaCi-2 (fluconazole-resistant clinical isolate) + fluconazole, 48 h; AID 1979, 2009; growth inhibition, % (test concentration not listed);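 active = growth inhibition above about 58% in most replicates, limit read from the data, passing the limit was not always enough; inconclusive = exactly half the replicates above a set limit; inactive = most replicates below a set limit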;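 also: all wells also contain fluconazole at 8 µg/ml as a sub-toxic cotreatment; 0% = median of DMSO wells and 100% = median of geldanamycin control wells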
Beta cell apopt = inhibitors of cytokine-induced beta cell apoptosis, primary screen, luminescence; INS-1E cytokine-induced death, ATP luminescence, 48 h; percent of positive-control rescue, neutral wells zero; protection from apoptosis, % (no concentration beside the values); hit rate 0.8% among 300,000; AID 435005, 2010;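 active = Every replicate reaches about 75%, or at least half do and their mean reaches it too, limit read from the data; inconclusive = At least half of replicates reach the limit but their mean does not; inactive = Under half of replicates reach the limit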;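 also: 0% = cytokine-treated negative control wells and 100% = positive control rescue; higher means more ATP so stronger rescue from cytokine killing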
T cruzi repl = inhibitors of intracellular T. cruzi growth, primary screen, luminescence, NIH3T3 host cells; T. cruzi beta-gal in NIH3T3, 90 h; inhibition, % (no concentration beside the values); hit rate 1.4% among 300,000; AID 1885, 2009;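 active = mean inhibition across valid replicates above about 55%, limit read from the data; inconclusive = mean below that limit but half or more replicates reach it; inactive = mean below it, under half of replicates reach it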;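 also: signal also drops with host cell toxicity which is not excluded here; 0% = plate median of DMSO wells and 100% = zero luminescence signal; higher percent means less beta-gal luminescence so fewer parasites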
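Material: NIH/3T3 host cells with β-galactosidase reporter T. cruzi; Input: 5,000 host fibroblasts per well; Medium: DMEM, 2% fetal bovine serum; Compound: 50 nL DMSO compound solution per well; Schedule: 3 h host attachment, then at least 90 h co-culture; Detection: luminescent β-galactosidase signal after 60 min lysis.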
NLRP3 yeast inh = NALP3 inflammasome inhibitors in reconstituted yeast, primary screen, luminescence, uHTS | Yeast reconstituted NLRP3/ASC/caspase-1, beta-gal luminescence, 24 h | inhibition, % at 10 µM | hit rate 0.39% among 330,000 | AID 2825, 2010;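 active = inhibition of 50% or more; inactive = inhibition below 50%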;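 also: plate controls were induced DMSO wells for no effect and uninduced yeast grown without galactose for full effect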
Mdm2 MdmX conf = Mdm2-MdmX complex disruptors, retested hits, confirmation, luminescence, single concentration; shares compounds with Mdm2 MdmX PPI; AID 489028, 2010; hit rate 55% among 10,000; inhibition, % at 8 µM; Mdm2-MdmX binding, luminescent assay; in the data active = inhibition above about 40%
Full FLuc ctr = full-length luciferase signal inhibition, confirmation, counter-screen for Mdm2/MdmX interaction inhibitor project, cell-based, single concentration, SaOS-2; shares compounds with Mdm2 MdmX PPI; SaOS-2 full-length luciferase counterscreen, luminescence; inhibition, % at 8 µM; hit rate 77% among 6,200; AID 504607, 2011;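 active = mean inhibition at 8 µM reaching about 37%, which flags the compound as non-specific, limit read from the data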;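 also: p53-null SaOS-2 cells with luciferase driven by a doxycycline-inducible promoter; compound on cells about two nights before reading with doxycycline added after day one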
* hit, by the source's call; ? = inconclusive; . = no result shown.

SMILES	Mdm2 MdmX PPI	CSC inhib	Calb FLC	Beta cell apopt	T cruzi repl	NLRP3 yeast inh	Mdm2 MdmX conf	Full FLuc ctr
Cc1ccc2c(C(=O)CCl)c(C)[nH]c2c1	92*	22	1	-44	56*	-3	77*	60*
Cc1cc(OCC(=O)NC2CC(C)(C)NC(C)(C)C2)c2c(C)cc(=O)oc2c1	2	-3	-7	2	8	7	.	.
Cc1ccc(C2/C=C\CC(NC(=O)OCC3c4ccccc4-c4ccccc43)CC(=O)N2Cc2ccccc2)cc1 (centres undefined)	19	.	.	.	.	.	.	.
COc1cccc(NC(=O)C2CCN(C(=O)NC3CCCCC3)CC2)c1	-19	.	0	-4	-7	3	.	.
C/C(CC(=O)Nc1cc(C)ccn1)=N\NC(=O)c1cccc(C)c1O	66*	73	94*	71	?	6	46*	121*
NC(N)=NN=C1c2ccccc2-c2ccccc21	-8	-10	-14	10	-8	18	.	.
O=C(Nc1cccc2c1CCCC2)c1cc([N+](=O)[O-])ccc1Cl	62*	-10	8	7	-1	29	21	.
CCOC(=O)c1cnc(SC)nc1Oc1cccc(NS(=O)(=O)c2ccc(F)cc2)c1	34	7	-2	17	43	4	.	.
CN1CCN(NC(=O)/C=C/c2cccc([N+](=O)[O-])c2)CC1	4	-4	5	0	40	16	.	.
COc1ccccc1C1CCCN1Cc1nc(-c2ccc(C)s2)oc1C (centres undefined)	75*	.	1	1	25	5	66*	52*
O=C(/C=C/C=C/c1ccccc1)CC1(O)C(=O)N(CCc2ccccc2)c2ccccc21 (centres undefined)	53*	15	-2	-1	19	1	-1	.
COc1ccc2cc1Oc1ccc(cc1)C[C@H]1c3cc(c(OC)cc3CCN1C)Oc1c(OC)c(OC)cc3c1[C@@H](C2)N(C)CC3	100*	-6	.	3	.	19	90*	60*
CC(C)(C)N1C(=O)c2ccc(C(=O)Nc3nccs3)cc2C1=O	-7	-6	-8	-5	4	25	.	.
O=C(Nc1nc2cc3c(cc2s1)OCO3)C1=COCCO1	52*	48	-1	16	-2	32	28	.
C=CCOC(=O)C1=C[C@H](c2ccc(Br)cc2)[C@@H](CCCO)[C@H](OCC)O1	11	6	-1	1	20	7	.	.
CCOC(=O)N1CCN(C(=O)c2ccc(N3CC4CC(C3)c3cccc(=O)n3C4)c(NC(=O)c3ccc(F)cc3)c2)CC1 (centres undefined)	28	-14	2	-7	26	10	.	.
O=C(CSc1ccc(-c2ccccn2)nn1)NCc1ccc(Cl)cc1	-4	9	-9	-6	?	12	.	.
O=C1c2cccc3cccc(c23)C(=O)N1CC1CCN(CC(O)COc2ccc3ccccc3c2)CC1 (centres undefined)	73*	103*	-5	70	66*	24	38	52*
Cc1cc(C)c(S(=O)(=O)Nc2ccc3c4c(cccc24)CC3)c(C)c1	75*	93*	9	14	7	19	63*	107*
CC(=O)c1ccc(OCCCC(=O)Nc2cc(Cl)ccc2-n2cncn2)cc1	30	-9	-6	.	-4	12	.	.
COc1ccc(C(CCN2CCCCC2)c2c(OC)cc(OC)c3c(-c4ccccc4)cc(=O)oc23)cc1 (centres undefined)	94*	-8	-10	86*	43	20	40	.
COc1ccc(-c2cc(-c3cccs3)c(C#N)c(SCC(=O)NCc3ccco3)n2)cc1	56*	-8	.	-2	.	4	70*	52*
CNC[C@H](CC1CCCCC1)NC[C@H](CO)NCC1(c2ccccc2)CC1	86*	17	-27	6	7	6	58*	45*
CCCCN(CC)CCCNC(=S)Nc1ccc2nc(N3CCN(C)CC3)cc(C)c2c1	56*	24	-6	-2	53	-2	21	.
COc1ccc(C2Nc3ccccc3C(=O)N2NC(C)=O)c(OC)c1 (centres undefined)	-9	-6	1	-5	-3	-2	.	.
SMILES	Mdm2 MdmX PPI	CSC inhib	Calb FLC	Beta cell apopt	T cruzi repl	NLRP3 yeast inh	Mdm2 MdmX conf	Full FLuc ctr
CCOc1cc([N+](=O)[O-])cc(/C=N/NC(=O)c2c(-c3ccccc3)noc2C)c1O	57*	8	0	4	-4	22	21	.
COc1ccc(CN(CCC(c2ccc(F)cc2)C2CCOC(C)(C)C2)C(=O)c2ccco2)cc1 (centres undefined)	76*	27	6	-4	26	8	53*	131*
O=C1c2ccccc2C(=O)N1c1ccc(Cl)cc1	-3	-4	?	-4	-21	15	.	.
CC(=O)NC(=S)Nc1ccc(NC(=O)c2cccs2)cc1	2	-18	6	0	8	2	.	.
Cc1ccc(C(=O)c2c(C)oc3c2C(=O)C(=O)c2ccccc2-3)cc1	97*	28	29	124*	?	6	99*	42*
COc1ccc(-c2ccc(OC)c([C@H]3[C@H]4C=CC[C@@H](C)[C@@H]4C(=O)N3Cc3ccccc3)c2)cc1C	12	50	2	-1	17	-7	.	.
CC(=O)c1ccccc1OCC(O)CN1CCN(CCN2C(=O)c3cccc4cccc(c34)C2=O)CC1 (centres undefined)	-13	5	?	15	52	3	.	.
CCOc1ccc2ccccc2c1C(=O)N1CCN(c2ccccc2)CC1	58*	.	-8	-5	-32	15	54*	51*
O=[N+]([O-])c1ccc(-c2c(O)c3ccccc3c3nc4ccccc4nc23)cc1	65*	42	-1	27	-21	25	12	.
CCOC(=O)c1c(NC(=S)Nc2ccccc2)sc2c1CCN(CC)C2	-9	-11	-2	-6	1	6	.	.
COc1ccc(C(=O)C2CCCN(Cc3cnc(N4CCOCC4)s3)C2)cc1F (centres undefined)	22	1	-8	0	38	-1	.	.
CCOc1ccc(Nc2cc3n(c(=O)n2)CCc2cc(OC)c(OC)cc2-3)cc1	51*	-4	-24	14	-5	-13	6	.
O=C(NCc1cccnc1)NC1(C(F)(F)F)Oc2ccc(Cl)cc2O1 (centres undefined)	-22	52	-9	2	-11	18	.	.
CCCN(CCC)C(=O)CSc1nc2n[nH]c(C)c2c(=N)n1-c1ccc(OC)cc1	50*	2	-4	26	8	21	19	.
COc1ccc(-c2cc3nc4n(c(=O)c3s2)CCCCC4)cc1	-79	32	4	-1	3	27	.	.
